These results are taken from ChEMBL document CHEMBL3526065, “Metabolism of [6]-shogaol in mice and in cancer cells” (Drug Metab Dispos, 2012).

Data set [1] in a line: Drug level in mouse CL-13 cells treated with 10 uM [6]-shogaol after 24 hrs by HPLC-ECD analysis. The class given is ADME, cell-based. Particulars: cl-13, 24 h. In outline:
(§1)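 Cells (1.0 × 10⁶) attached 24 h in six-well plates, then exposed to 10 μM final in McCoy's 5A with 10% FBS. Extracted with equal volume acetonitrile, diluted 5-fold, analysed by HPLC with electrochemical detection.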

Data set [2] relates to NCI-H1299. The data set is described as follows: Induction of apoptosis in human H1299 cells assessed as apoptotic cells at 40 uM after 24 hrs by TUNEL assay. It is filed as functional. In outline:
(§2)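 HCT-116 or H-1299 cells seeded at 1.0 × 10⁵/well, after 24 h exposed for 24 h to compound (10–80 μM) or DMSO control. Cells were proteinase K-pretreated, formaldehyde-fixed, and slide-mounted for peroxidase TUNEL staining. Ten fields per slide counted at 400×; brown-nucleus cells given as percentage of total cells; mean ± S.E., n = 10.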

Data set [3] can be described thus: Drug level in human H1299 cells treated with 10 uM [6]-shogaol after 24 hrs by HPLC-ECD analysis. It is filed as ADME, cell-based. Particulars: nci-h1299, 24 h. In outline:
as §1

For data set [4], the system named is HCT-116. As to the kind of experiment: Induction of apoptosis in human HCT116 cells assessed as apoptotic cells at 80 uM after 24 hrs by TUNEL assay. The class given is functional. The essentials: as §2
A short description of data set [5]: Drug level in C57BL/6J mouse feces treated with [6]-shogaol at 200 mg/kg, po by HPLC-ECD analysis relative to control. It is filed as ADME, organism-based. The arrangement: dose 200 mg/kg, route oral. The settings on record: in vivo. The essentials: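 Female C57BL/6J mice gavaged once with 200 mg/kg in corn oil, or corn oil alone (n = 5 each). 24-h feces collected in metabolic cages. Feces extracted by sonication 90 min in MeOH/H2O (50/50) + 0.1% acetic acid, centrifuged, diluted fivefold. Analysed by HPLC with electrochemical array detection (Gemini C18, phosphate/acetonitrile/THF gradient), compared against vehicle controls.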

A short description of data set [6]: Cytotoxicity against human H1299 cells assessed as growth inhibition after 24 hrs by MTT assay. The class given is functional, cell-based. Particulars: NCI-H1299, 24 h. The essentials: (§3)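 Cells seeded at 3000/well, attached 24 h at 37°C, then exposed to test agents (0–80 μM, 0.1% DMSO final) for 24 h in McCoy's 5A with 10% FBS. Medium replaced with 2.41 mM MTT for 3 h at 37°C; formazan dissolved in DMSO, absorbance 550 nm. Viability as percentage of DMSO control; mean ± S.D., n = 6.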

Data set [7] in a line: Cytotoxicity against human HCT116 cells assessed as growth inhibition after 24 hrs by MTT assay. Particulars: HCT-116, 24 h. The class given is functional, cell-based. In outline:
as §3

The nature of data set [8]: Drug level in mouse CL-13 cells treated with 10 uM [6]-shogaol by HPLC-ECD analysis. It is filed as ADME, cell-based. The essentials: as §1
Data set [9] concerns NCI-H1299. As to the kind of experiment: Induction of apoptosis in human H1299 cells assessed as apoptotic cells at 80 uM after 24 hrs by TUNEL assay. The class given is functional. The essentials:
as §2

Data set [10] in a line: Drug level in human HCT116 cells treated with 10 uM [6]-shogaol after 24 hrs by HPLC-ECD analysis. It is filed as ADME, cell-based. Particulars: hct-116, 24 h. The essentials: as §1
A further data set has as its system HT-29. The data set is described as follows: Drug level in human HT-29 cells treated with 10 uM [6]-shogaol by HPLC-ECD analysis. It is filed as ADME, cell-based. The essentials:
as §1

For data set [11], the system named is HCT-116. The data set is described as follows: Induction of apoptosis in human HCT116 cells assessed as apoptotic cells at 40 uM after 24 hrs by TUNEL assay. It is filed as functional. In outline: as §2

pIC50: −log10 of the molar value.

Regarding `CCCCCCCC(O)CCc1ccc(O)c(OC)c1` (configuration not stated), the Drug metabolism entry (in [1]; in data set [3]; in data set [8]; in data set [10]; in the data set on HT-29) was “metabolite_detected” each time. The Activity is recorded as 7.4% in the data set with NCI-H1299 [2], 16.9% in the data set with HCT-116 [4], 15.4% with NCI-H1299 [9] and 9.6% with HCT-116 [11]. Further, the Drug excretion result in data set [5] is reported as “metabolite_detected”. For the same molecule, the figures for the pIC50 in data set [6] and in [7] were 4.11 and 4.09, respectively.
